# Compounds with a hit are over-represented: about 1.4% of the library has one in this group of screens.
# iPSC survival up = hiPSC single-cell survival enhancement; ATPlite luminescence; 100% = ROCK inhibitor wells, 0% = DMSO; survival enhancement, % at 20 µM; actives 0.044% (n = 360,000); in the data active = survival enhancement above about 18%;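 also: cells exposed to compounds for 16 hours before the ATP read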
# NRP1-CendR mod = alters CendR peptide binding to human NRP-1; O14786; inhibition, % at 25 µM; FAM-RPARPAR peptide binding to NRP-1, fluorescence polarization; actives 0.85% (n = 360,000);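 active = inhibition or corrected inhibition above about 18%, plus a signal ratio from 0.5 to 1.5, limit read from the data, passing the limit was not always enough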
# MT1-MMP act inh = blocks activation of human MT1-MMP. AID 651647. HT1080 RFP-PRO-GFP cells, GFP/RFP ratio fluorescence, overnight; percent of plate control window, DMSO zero. GFP/RFP ratio change, % at 20 µM. actives 0.061% (n = 360,000);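 active = GFP/RFP ratio change of at least 30% with cell ATP level not reduced by more than half and red fluorescence within 50% of control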
#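 Assay system: RFP-PRO-GFP reporter HT1080 cells; read-out basis: GFP/RFP fluorescence ratio; benchmarks: DMSO wells and RFP-L50D-GFP cells; doses: 20 µM single dose, 1% DMSO; schedule: overnight cell settling, then overnight compound exposure, 37 °C, 5% CO2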
# SKN-1 block = C. elegans SKN-1 inhibition; C. elegans VP596 Pgst-4::GFP/RFP ratio, acrylamide-induced, 24 h; inhibition, % at 21.8 µM; actives 0.49% (n = 360,000); AID 624304;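 active = interference check ratio from 0.5 to 1.5 plus GFP to RFP signal ratio inhibition reaching or exceeding a fixed threshold, cut at about 30% in these data, passing the limit was not always enough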
# * = called active by the depositor; nt = not tested or not shown; ! = repeats disagree.
SMILES,iPSC survival up,NRP1-CendR mod,MT1-MMP act inh,SKN-1 block
CN1CCC(N(C)C(=O)c2cc(S(=O)(=O)N(C)c3ccccc3)ccc2Cl)CC1,0,-6,-3,-8
COc1ccc(S(=O)(=O)N2CCN(C)CC2)cn1,0,22*,-2,4
COc1ccc(NC(=O)COC(=O)CC23CC4CC(CC(C4)C2)C3)c([N+](=O)[O-])c1,3,6,9,4
COc1ccc(S(=O)(=O)Nc2ccccc2N2CCOCC2)cc1OC,1,2,0,-3
COCCN(C(=S)Nc1ccccc1C)C(C)c1cccs1 (stereo not drawn),1,26*,0,-3
CCC(Oc1ccc(F)cc1)C(=O)N1CCCCCCC1 (stereo not drawn),7,2,3,-6
CC(C)c1ccc(C(=O)N2CCCC(c3cc(C(=O)Nc4ccc5c(c4)OCO5)no3)C2)cc1 (stereo not drawn),0,22*,0,8
CCCc1cc2nnc(SCC(=O)N(C)C3CCCCC3)n2c(N)n1,0,5,-5,43*
CCOC(=O)Cn1c(=O)n(Cc2ccco2)c(=O)c2ccc(C(=O)NC3CCCC3)cc21,0,33*,0,-14
Nc1ccccc1NC(=O)c1ccccc1,-1,-13,10,-10
COC(=O)CSc1nc2cc3c(cc2cc1C#N)OCO3,-2,0,-6,26
Cc1nn(C)c(C(=O)Nc2ccn(Cc3ccccc3F)n2)c1[N+](=O)[O-],8,-9,8,-15
O=S(=O)(NCc1csc(-c2cccs2)n1)c1cccs1,1,35*,1,-7
Cc1[nH]n(-c2cccc3ccccc23)c(=O)c1C=Nc1ccc2[nH]c(=O)[nH]c2c1,6,-8,5,41*
COc1cc(OC)cc(C(=O)N2CCN(C3CCC(C)CC3)CC2)c1 (stereo not drawn),1,0,3,-9
CCn1cc(C2=NC(C(C)C)CO2)c2ccccc21 (stereo not drawn),-1,4,4,2
CCOC(=O)Cn1cnc2c(nnn2-c2cccc(OC)c2)c1=O,0,-2,2,-16
COc1ccc([C@H]2/C=C\CN(C(=O)C3CC3)[C@@H](C)C(=O)N2Cc2ccc(F)cc2)cc1,0,33*,-7,-7
CC(C)CCn1c(N2CCCC2)nc2c1c(=O)[nH]c(=O)n2C,0,24*,1,3
CCCCn1c(N)c(N(CCOC)C(=O)COC(=O)/C=C/c2ccc(Br)cc2)c(=O)[nH]c1=O,0,23*,-1,-5
O=C1CCCC2=C1C(c1ccco1)Nc1ccc(C(=O)c3ccccc3)cc1N2 (stereo not drawn),0,-4,-15,-13
C[C@]12CC[C@H](O)CC1=CCC1C2CC[C@@]2(C)C1CCC21OCCO1 (stereo partly drawn),-1,7,3,24
COc1ccc(NC(=O)COC(=O)CNC(=O)c2cccs2)cc1Cl,0,4,0,-2
CC1(C)CC(NC(=O)COc2ccccc2Cl)CC(C)(C)N1,1,-5,3,-6
O=c1ccn(Cc2ccccc2)c2ccccc12,-2,30*,1,7
SMILES,iPSC survival up,NRP1-CendR mod,MT1-MMP act inh,SKN-1 block
O=C(NCCC1=CCCCC1)C1CC(=O)N(C2CCCCCC2)C1 (stereo not drawn),0,21*,-4,9
Cn1c(SCC(=O)NNC(=O)c2ccccc2)nnc1C1CC1,0,24*,-1,9
COC(=O)c1ccc(CC2(C)C(=O)Nc3ccc(OC(F)(F)F)cc32)o1 (stereo not drawn),-1,-3,1,16
Cc1cc(S(=O)(=O)c2ccc([N+](=O)[O-])cn2)ccc1Br,1,22*,-4,6
Brc1ccc2nc(-c3ccccc3)c(Cc3ccsc3)n2c1,1,4,-3,38*
Cc1cc(C(=O)N/N=C/c2ccc(O)c(O)c2O)c(C)n1-c1ccccc1,0,0,-3,13
Cn1c(=O)c2c(ncn2CC(=O)NCc2cccnc2)n(C)c1=O,26*,13,5,-7
COC/C=C/C1=CC2=CC(=O)C(C)(OC(=O)c3cnc4ccccc4n3)C(=O)C2=CN1CCCOC(C)C (stereo not drawn),3,44*,3,19
CCc1sc(N(C(=O)Cc2ccccc2)c2cccc(F)c2)nc1-c1ccc(C)cc1,2,2,-1,44*
CC1C/C(=C/c2ccncc2)C(=O)/C(=C/c2ccncc2)C1 (stereo not drawn),53*,13,-19,3
CCN(CC)C(=S)Sc1c(-c2ccccc2)c2cc(Cl)ccc2[nH]c1=O,-2,6,-1,35*
CCN(CC)C(=O)c1sc(NC(=O)Cc2ccccc2)c(C#N)c1C,0,4,7,-23
COc1cc2c(C(=O)NCc3ccccn3)cn(C)c(=O)c2cc1OC,-1,1,-4,-2
COC(=O)CCC(=O)OC1(C)C(=O)C=C2C=C(C3CC3)N(C3CC3)C=C2C1=O (stereo not drawn),-1,14,-2,-2
CCCCOC(=O)Nc1ccc(C(C)C)cc1,-1,-4,2,33*
Cc1ccc(C)c(OCC(=O)N/N=C/c2ccc(N3CCOCC3)cc2)c1,-1,1,4,-14
Cc1cc(COC(=O)C2N3C(=O)[C@@H](NC(=O)COc4ccccc4)[C@H]3SC2(C)C)on1 (stereo partly drawn),-1,-3,-1,-18
C=CCn1c(SCC(=O)Nc2c(C)n(C)n(-c3ccccc3)c2=O)nnc1-c1ccncc1,2,-3,5,20
CCOC(=O)c1cnc(-n2nc(C)cc2C)nc1NC1CCCC1,0,-15,10,12
Cc1ccc(SCc2ccc(C(=O)Nc3cccc([N+](=O)[O-])c3)cc2)cc1,0,-6,0,4
FCCCOc1ccc(/C=N/OCc2ccc(Cl)cc2Cl)cc1,-2,2,2,-2
COC(=O)c1ccc(CCc2cc(O)c(Br)cc2O)cc1,2,-14,1,11
O=C(N[C@@H](Cc1ccc(O)cc1)C(=O)O)C(c1ccccc1)c1ccccc1,1,0,-4,10
O=C(NC(=S)Nc1ccc(CN2CCCCC2)cc1)c1cc2ccccc2o1,-1,2,4,73*
C[C@@H](NC(=O)c1[nH]cnc1C(=O)Nc1cccc(Cl)c1)c1ccccc1,1,26*,6,10
CC(C)NC(=O)Nc1ccc2c(c1)C(=O)N([C@H](C)CO)C[C@H](C)[C@@H](CN(C)C(=O)Nc1ccc3c(c1)OCO3)O2,-1,2,3,6
CCOC(=O)/C=C1\NC(=O)CS1,0,28*,4,6
Cc1ccc(-n2nnnc2CNC(=O)C2CC(=O)N(c3ccccc3)C2)cc1C (stereo not drawn),0,28*,0,-3

# Screening results as filed in PubChem BioAssay.
